Biological target: T1, OR5B17 (Homo sapiens) (UniProt Q8NGF7)
T1 sequence (whole entry): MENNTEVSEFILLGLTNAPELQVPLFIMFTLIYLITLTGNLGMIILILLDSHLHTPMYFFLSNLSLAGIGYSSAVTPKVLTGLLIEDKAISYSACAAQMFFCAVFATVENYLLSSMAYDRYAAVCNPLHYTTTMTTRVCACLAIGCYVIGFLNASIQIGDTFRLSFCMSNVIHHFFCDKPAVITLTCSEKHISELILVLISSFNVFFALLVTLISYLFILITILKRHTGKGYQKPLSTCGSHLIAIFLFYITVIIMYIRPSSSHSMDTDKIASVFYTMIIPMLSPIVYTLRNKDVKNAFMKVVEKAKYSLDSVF
Conditions: stereoisomer not certain
Outline: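 Transient luciferase assays in mammalian cell lines were common, though methods varied by source. The values come from published papers and their supplementary material, with extra details from the original authors when needed. Responsive refers to a measured signal the original authors judged statistically different from baseline, and non-responsive (inactive) to the remainder.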
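Also: active if original authors judged signal statistically different from baseline.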

| Structure (SMILES) | odorant receptor agonist call |
| --- | --- |
| CC(C)CCCC(C)(C)O | inactive |
| CC(C)=CCCC(C)=CCO | inactive |
| C=CCOC(=O)COCCC(C)C | inactive |
| CC(=O)OCc1ccccc1 | inactive |
| Cc1occc(=O)c1OC(=O)C(C)C | inactive |
| CC(CC=O)c1ccc(C(C)(C)C)cc1 (stereo unspecified) | inactive |
| CC=CC(=O)C1C(C)=CCCC1(C)C (stereo unspecified) | inactive |
| COC1CC2CC1C1CC(C=O)CC21 (stereo unspecified) | inactive |
| COc1ccc(C)cc1 | inactive |
| CCc1ccc(CC(C)(C)C=O)cc1 | active |
| C=CC(C)(CCC=C(C)C)OC(C)=O (stereo unspecified) | inactive |
| CCC(=O)C=CC1C(C)=CCCC1(C)C (stereo unspecified) | inactive |
| CC1=CCC2CC1C2(C)C (stereo unspecified) | inactive |
| CC(C)=CCCC(C)CC=O (stereo unspecified) | inactive |
| CC(=O)C=CC1=C(C)CCCC1(C)C | inactive |
| CC1CC(C)(c2ccccc2)CO1 (stereo unspecified) | inactive |
| OCc1ccccc1 | inactive |
| CCCCC1CCC(=O)O1 (stereo unspecified) | inactive |
| CC(C)(C)C1CCCCC1OCCCCO (stereo unspecified) | inactive |
| CCCCCC1COCCC1OC(C)=O (stereo unspecified) | inactive |
| CCCC(C)C(=O)OCC (stereo unspecified) | inactive |

Reference: the M2OR odorant receptor database
